Activity calls are given as the source filed them. The rule behind the calls is not given here.
What was measured:
[1] = Chemical stability of compound in PBS at pH 7.4 incubated for 24 hrs at 40 degreeC by HPLC/UV/DAD analysis; assay type: physicochemical; conditions: read-out: Stability
[2] = target: T1, Histone deacetylase 8 (Homo sapiens) (UniProt Q9BY41); assay: Inhibition of HDAC8 in human U-937 cells assessed as increase in acetylation level of SMC3 at 10 uM measured after 48 hrs by Western blot analysis; assay type: cell-based
T1 sequence (whole entry): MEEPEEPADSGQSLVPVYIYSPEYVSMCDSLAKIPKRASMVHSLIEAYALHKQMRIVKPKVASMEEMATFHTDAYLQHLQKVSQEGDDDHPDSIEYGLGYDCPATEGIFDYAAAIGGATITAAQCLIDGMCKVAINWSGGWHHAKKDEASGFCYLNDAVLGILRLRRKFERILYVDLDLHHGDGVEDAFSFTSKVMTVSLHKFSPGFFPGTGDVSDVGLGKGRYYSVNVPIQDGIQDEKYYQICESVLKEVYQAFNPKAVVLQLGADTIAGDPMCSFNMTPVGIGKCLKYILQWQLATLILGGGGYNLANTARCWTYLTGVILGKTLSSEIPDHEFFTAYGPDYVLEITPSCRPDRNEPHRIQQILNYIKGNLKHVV
In short: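 HCT116 or U937 cells were treated at 10 µM for 24–48 h and lysed in NP40 buffer with protease/phosphatase inhibitors. 50 µg protein was resolved by SDS-PAGE and probed with anti-acetyl-SMC3 (Lys105/106, 1:1000), normalized to GAPDH (1:3000). PCI served as positive control, and band intensities were semi-quantified by densitometry.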

[3] = Metabolic stability in mouse liver microsome assessed as half life at 5 uM in presence of NADPH incubated up to 60 mins by HPLC analysis; assay type: ADME; conditions: liver microsomes
In short: (§1)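 Compound in MeCN was incubated at 5 µM and 37 °C in 100 mM phosphate buffer pH 7.4 with 0.5 mg/mL human or mouse liver microsomal protein. Reactions were started with an NADPH-regenerating system (2 mM NADPH, glucose-6-phosphate, G6PDH, MgCl2) and stopped with MeCN over 0–60 min. Remaining compound was measured by HPLC-UV at 254 nm, in triplicate, with first-order decay fitting.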

[4] = Toxicity in zebrafish AB embryos assessed as changes in dead and live embryos at 25 to 75 uM measured after 24 hrs; conditions: Danio rerio, in vivo
[5] = Toxicity in zebrafish AB embryos assessed as tolerance at 25 to 75 uM measured after 24 hrs; conditions: Danio rerio, in vivo
[6] = Chemical stability of compound in PBS at pH 7.4 measured after 24 hrs by HPLC/UV/DAD analysis; assay type: physicochemical; conditions: read-out: Stability
In short: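 DMSO stock (10 mM) was diluted to 250 µM (2.5% DMSO) in 50 mM PBS, pH 7.4, and kept 24 h at 25 °C with shaking. Peak area at 24 h versus T0 was measured by HPLC/UV/DAD at 254 nm, in triplicate. Stress tests used a methanol solution heated at 40 °C for 24 h, or 24 h under UV 254 nm.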

[7] = Metabolic stability in human liver microsome assessed as intrinsic clearance at 5 uM measured per mg protein in presence of NADPH incubated up to 60 mins by HPLC analysis; assay type: ADME; conditions: microsomes, 1 h; in short: as §1
[8] = Metabolic stability in human liver microsome assessed as half life at 5 uM in presence of NADPH incubated up to 60 mins by HPLC analysis; assay type: ADME; conditions: liver microsomes; in short: as §1
[9] = target: T2, Protein deacetylase HDAC6 (Homo sapiens, UniProt Q9UBN7); assay: Inhibition of recombinant human full length N-terminal GST-tagged HDAC6 expressed in Sf9 cells using ZMAL (Z-(Ac)Lys-AMC as substrate measured after 90 mins by fluorescence plate reader analysis
T2 sequence (Q9UBN7 whole entry): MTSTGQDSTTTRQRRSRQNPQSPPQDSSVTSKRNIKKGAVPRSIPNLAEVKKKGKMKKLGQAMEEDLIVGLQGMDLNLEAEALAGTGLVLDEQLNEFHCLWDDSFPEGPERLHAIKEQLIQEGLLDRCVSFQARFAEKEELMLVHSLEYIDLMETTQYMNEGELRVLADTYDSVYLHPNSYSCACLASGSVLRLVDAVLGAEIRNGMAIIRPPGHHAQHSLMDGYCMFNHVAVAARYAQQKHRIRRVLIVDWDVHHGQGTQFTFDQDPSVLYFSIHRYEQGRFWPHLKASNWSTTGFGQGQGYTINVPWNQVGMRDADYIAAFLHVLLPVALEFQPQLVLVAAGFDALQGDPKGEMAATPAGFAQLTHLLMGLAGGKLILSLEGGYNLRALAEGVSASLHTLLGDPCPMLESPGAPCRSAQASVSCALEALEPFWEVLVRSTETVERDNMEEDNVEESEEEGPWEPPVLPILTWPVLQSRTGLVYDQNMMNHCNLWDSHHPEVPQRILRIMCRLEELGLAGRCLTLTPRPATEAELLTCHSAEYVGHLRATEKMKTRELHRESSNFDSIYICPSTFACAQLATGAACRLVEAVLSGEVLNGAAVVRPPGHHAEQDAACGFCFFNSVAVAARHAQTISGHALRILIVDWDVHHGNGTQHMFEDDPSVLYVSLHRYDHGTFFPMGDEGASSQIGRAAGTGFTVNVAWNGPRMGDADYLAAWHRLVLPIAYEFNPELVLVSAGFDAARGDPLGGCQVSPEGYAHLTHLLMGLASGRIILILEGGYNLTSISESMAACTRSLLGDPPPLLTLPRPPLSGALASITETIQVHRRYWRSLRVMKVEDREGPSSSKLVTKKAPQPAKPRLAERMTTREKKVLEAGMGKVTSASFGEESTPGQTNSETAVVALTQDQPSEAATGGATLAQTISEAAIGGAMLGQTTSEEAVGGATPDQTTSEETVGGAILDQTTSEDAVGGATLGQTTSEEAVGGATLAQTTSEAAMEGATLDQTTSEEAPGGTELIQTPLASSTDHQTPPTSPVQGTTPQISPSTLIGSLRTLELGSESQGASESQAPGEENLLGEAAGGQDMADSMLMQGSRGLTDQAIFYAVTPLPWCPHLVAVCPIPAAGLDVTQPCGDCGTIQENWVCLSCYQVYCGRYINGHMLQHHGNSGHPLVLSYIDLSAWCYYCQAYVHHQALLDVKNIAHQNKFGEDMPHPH

[10] = Metabolic stability in rat liver microsome assessed as half life at 5 uM in presence of NADPH incubated up to 60 mins by HPLC analysis; assay type: ADME; conditions: liver microsomes
In short: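 Compound (in MeCN) at 5 μM incubated at 37 °C in 100 mM phosphate buffer pH 7.4 with 0.5 mg/mL liver microsomal protein (rat, mouse or human). CYP reactions started with NADPH-generating system (2 mM NADPH, glucose-6-phosphate, G6P dehydrogenase, MgCl2). Stopped with MeCN at intervals over 0–60 min. Remaining parent quantified by HPLC-UV at 254 nm. Ln % recovery vs time fitted to first-order decay. Triplicate incubations.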

| Compound | remaining at 24 h [1] | inhibition [2] | half-life at 5 µM [3] | Activity [4] | Activity [5] | remaining at 24 h [6] | CLH [7] | half-life at 5 µM [8] | IC50 [9] | half-life at 5 µM [10] |
| --- | --- | --- | --- | --- | --- | --- | --- | --- | --- | --- |
| O=C(NO)c1ccc(CNC(=O)N2CCC(N3CC(c4ccccc4)(c4ccccc4)C3=O)CC2)cc1 | 94% | Active | 67 min | Non-Toxic | Non-Toxic | 75% | 90.5 µL/min | 19 min | 3.4 nM | 98 min |
| O=C(NO)c1ccc(CNC(=O)N2CCC(N3C(=O)[C@H](c4ccccc4)[C@H]3c3ccccc3)CC2)cc1 (racemic) | 100% | Active | 64 min | Non-Toxic | Non-Toxic | 73% | 32.28 µL/min | 54 min | 21 nM | 86 min |
| O=C(NO)c1ccc(CC(=O)N2CCC(N3CC(c4ccccc4)(c4ccccc4)C3=O)CC2)cc1 |  | Active |  |  |  |  |  |  | 91 nM |  |
